Assay outcomes as filed in PubChem.
Keap1-Nrf2 PPI – Keap1-Nrf2 protein-protein interaction inhibitors, primary screen, biochemical, fluorescence polarization, single point; Kelch-like ECH-associated protein 1 (Homo sapiens), Q14145; Keap1 Kelch-Nrf2 peptide fluorescence polarization, 1536-well; inhibition, % at 9.4 µM; actives 0.15% (n = 340,000); AID 504523, 2011; in the data active means inhibition above about 12%;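 further: human Keap1 Kelch domain with fluorescein labeled Nrf2 9mer peptide probe; 0% = neutral control wells and 100% = peptide positive control; higher means more block of Keap1 binding to Nrf2 peptide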
Rtt109 HAT inh – inhibitors of C. albicans Rtt109/Vps75 HAT, primary screen, biochemical, ThioGlo CoA-SH fluorescence, plate reader. actives 0.16% (n = 330,000). AID 540336, 2011. Histone acetyltransferase RTT109 (Candida albicans (strain SC5314 / ATCC MYA-2876)), …. inhibition, % at 34.9 µM. purified Rtt109/Vps75, 4 h;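 active means inhibition of at least 50% in every replicate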
Target sequence (Q5AAJ8 whole entry, looked up): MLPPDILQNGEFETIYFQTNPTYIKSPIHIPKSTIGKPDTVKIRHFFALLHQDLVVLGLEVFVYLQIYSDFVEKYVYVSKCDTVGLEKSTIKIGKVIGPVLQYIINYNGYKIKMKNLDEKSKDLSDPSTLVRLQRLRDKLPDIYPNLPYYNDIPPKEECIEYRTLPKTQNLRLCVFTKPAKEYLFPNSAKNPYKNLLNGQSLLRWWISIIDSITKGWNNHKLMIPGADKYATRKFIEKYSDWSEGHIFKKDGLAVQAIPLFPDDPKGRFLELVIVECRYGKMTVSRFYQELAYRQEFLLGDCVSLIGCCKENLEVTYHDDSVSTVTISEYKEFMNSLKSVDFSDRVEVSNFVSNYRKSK
Tn7 DDE FP – inhibitors of Tn7 peptide binding to fibrin DD(E), primary screen, biochemical, fluorescence polarization, human fibrin, Tn7 probe; Fibrinogen beta chain (Homo sapiens), P02675; AID 720508, 2013; FP displacement of FITC-Tn7 peptide from fibrin DD(E); 0% = median of compound wells per plate; inhibition, % at 8.3 µM; actives 0.13% (n = 370,000);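 active means inhibition above the mean of compounds falling within the control limits plus 3 SD of them, cut at about 14% in these data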;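 further: 0% = plate median of compound wells and 100% = 10 µM Aha-Tn7 peptide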
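System: human fibrin DD(E); quantity: Fibrin-DD(E) at 2 µM final; also added: fluorescent Tn7 probe at 0.1 µM; compound dosing: single nominal test concentration of 8.3 µM per compound; schedule: 10 min preincubation, 3 h with tracer, room temperature; detection: fluorescence polarization of the labelled Tn7 tracer; repeats: one replicate per compound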
DDE Tn6 FP inh – inhibitors of Tn6 peptide binding to fibrin DD(E), primary screen, biochemical, fluorescence polarization, human fibrin, Tn6 probe; Fibrin DD(E) TRITC-Tn6 fluorescence polarization displacement; inhibition, % at 8.3 µM; actives 0.21% (n = 370,000);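 active means inhibition above a per-campaign cutoff: mean of compounds within control limits plus 3 SD, cut at about 15% in these data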;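 further: 0% = median of all compound wells on the plate and 100% = blocking peptide control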
C-LANA FP – inhibitors of KSHV C-LANA binding to DNA, primary screen, biochemical, fluorescence polarization, FAM-LBS DNA, MBP-C-LANA, single point. Kaposi's sarcoma herpesvirus LANA C-terminal domain (residues 932-1162) DNA binding. inhibition, % at 9 µM. actives 0.078% (n = 340,000);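 active means highest replicate inhibition at or above 60% at 9 µM, even if other replicates fall short; inactive means all replicates below 60% inhibition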;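 further: 0% = neutral control wells and 100% = 4 µM acridine orange control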
Keap1 Kelch bind – Keap1 Kelch domain binders by thermal stabilisation, dose response, biophysical, thermal shift, RT-PCR instrument, cherry-pick; shares compounds with Keap1-Nrf2 PPI; delta Tm; active compounds read high; max delta Tm, degrees C; actives 8% (n = 400); in the data active means max delta Tm above about 0.48 degrees C
Numbers without * were called inactive; nt = no result given; ! = not confirmed by another sample. In the library only some 0.6% were active in any assay of this set; here they are far more common.

SMILES | Keap1-Nrf2 PPI | Rtt109 HAT inh | Tn7 DDE FP | DDE Tn6 FP inh | C-LANA FP | others
CN(C)[C@@H]1C(=O)C(C(N)=O)=C(O)[C@@]2(O)C(=O)C3=C(O)c4c(O)cccc4[C@@](C)(O)C3[C@H](O)C12 (stereo not given in full) | -7.0 | 12.6 | 3.6 | -2.1 | 72.3*!
O=C1NC(=O)C(=Cc2ccccc2[N+](=O)[O-])C(=O)N1 | 0.6 | -6.1 | -1.7 | -4.1 | -15.8
CSc1ncc(/C=C2/C(=O)NC(=O)N(c3ccc(Cl)cc3)C2=O)cn1 | -0.3 | 63.7* | 5.5 | -2.6 | -0.7
O=C1C2CC=CCC2C(=O)N1SC(Cl)(Cl)Cl (stereo not given) | nt | nt | 1.2 | 5.3 | nt
COc1ccc(-n2c(O)c(C=Nc3c(C)n(C)n(-c4ccccc4)c3=O)c(=O)[nH]c2=O)cc1 | -2.0 | 10.1 | 3.6 | 16.9* | 1.1
C[C@]12CC[C@H](O)C[C@@H]1CC[C@H]1[C@H]3CCC(=O)[C@@]3(C)CC[C@@H]12 | nt | nt | 0.1 | -1.2 | nt
CCN1C(=O)NC(=O)/C(=C\c2cn(CC(=O)N3CCCCC3)c3ccccc23)C1=O | 20.6* | 1.7 | 2.2 | 7.3 | 36.6 | Keap1 Kelch bind=-0.11
COC(=O)[C@H]1C[C@@]2(C)c3ccccc3N[C@H]2N1 | nt | nt | -6.1 | -1.9 | nt
Cc1ccc2c(c1)C1CN(C)CCC1N2C(=O)c1cccs1 (stereo not given) | -5.2 | -0.8 | -5.0 | 6.1 | -0.4
CC(=O)N1c2ccccc2C(c2ccccc2)=NCC1C(=O)NC1CCCCC1 (stereo not given) | nt | nt | 1.7 | 6.0 | nt
C[C@]12CC[C@@H](O)C[C@@H]1CC[C@@H]1[C@@H]2CC[C@]2(C)C(=O)CC[C@@H]12 | -7.1 | 7.5 | 15.8* | 0.0 | 3.1
N=C1c2ccccc2CN1NC(=O)c1ccccc1 | 1.8 | 50.8* | 3.7 | -4.1 | -0.6
CN(C)C(=S)SSC(=S)N(C)C | -13.6 | 154.1* | -5.7 | 4.4 | 0.2
CC(C)(C)n1nnnc1C1CN=C(c2ccccc2)c2ccccc2N1 (stereo not given) | nt | nt | -6.6 | -5.0 | nt
C=CCCC(NC(=O)OCc1ccccc1)P(=O)(Oc1ccccc1)Oc1ccccc1 (stereo not given) | nt | nt | 0.9 | -10.3 | nt
COc1cccc(-n2c(O)c(C=Nc3c(C)n(C)n(-c4ccccc4)c3=O)c(=O)[nH]c2=O)c1 | -0.4 | nt | -2.7 | -2.0 | 0.1
CCCC(CCC)C(=O)OC[N+](C)(C)CCOC(=O)C(O)(c1ccccc1)C1CCCC1 (stereo not given) | 4.1 | 56.7* | 3.7 | -4.7 | 1.4
O=C1NC(=O)C(=Cc2cc3c(cc2[N+](=O)[O-])OCO3)C(=O)N1 | 3.2 | 73.6* | -4.0 | 0.4 | 0.1
Cc1ccc2c(c1)C1C[N+](C)(CC(=O)c3ccc(Cl)cc3Cl)CCC1N2C(=O)c1ccc(F)cc1 (stereo not given) | -0.4 | 56.6* | -0.9 | -2.3 | -2.5
c1ccc(Cn2nnnc2C2CN=C(c3ccccc3)c3ccccc3N2)cc1 (stereo not given) | nt | nt | 1.7 | 1.1 | nt
